Published values from different studies.
Compare with care: the assays were run in different laboratories.
Effect on: cell growth or viability

Compound | cell line | assay | setting | IC50
FC(F)(F)c1ccc(-c2cc(COc3cc(C(F)(F)F)nc4ccccc34)on2)cc1 | K562 | MTS | 72 h | > 100 µM
CC(=O)c1ccc2cc(S(=O)(=O)Nc3cccnc3)ccc2c1 | MDCK | neutral red | 48 h | 20.7 µM
Cc1ccc(S(=O)(=O)n2cc(/C=N/NC(=O)Cc3ccccc3C(F)(F)F)c3ccccc32)cc1 | MCF-10A | MTT | 48 h | > 50 µM
Cc1ncsc1-c1ccc(CNC(=O)[C@@H]2C[C@@H](O)CN2C(=O)[C@@H](NC(=O)C2(F)CC2)C(C)(C)C)c(OCCOc2ccc(CN3CCN(c4cc(-c5ccccc5O)nnc4N)CC3)cc2)c1 | VCaP | ATP luminescence | 7 days | 0.0246 µM
CCOC(=O)c1c(C)nc2ccc(-c3cccc(F)c3)cc2c1O | MCF-10A | MTT | 48 h | ≥ 100 µM
Nc1nnc(-c2ccccc2O)cc1N1CC2CCC(C1)N2c1ccnc(F)c1 | VCaP | ATP luminescence | 7 days | > 1 µM
O=C1C(=O)N(CCn2ncc3c(=O)[nH]cnc32)c2ccc(F)cc21 | BALB/3T3 clone A31 | SRB | 72 h | 19.6 µg/mL
CC(C)=CCc1ncc(/C=C2\NC(=O)[C@H](C(C)C)NC2=O)[nH]1 | NCI-H446 | SRB |  | > 15 µM
O=C1C(=O)N(CCn2ncc3c(=O)[nH]cnc32)c2ccc(Cl)cc21 | BALB/3T3 clone A31 | SRB | 72 h | 11.4 µg/mL
CC(=O)c1ccc2cc(S(=O)(=O)Nc3ccc(Br)cc3)ccc2c1 | MDCK | neutral red | 48 h | 95.8 µM
Cc1ccc(S(=O)(=O)n2cc(/C=N/NC(=O)c3ccccc3)c3ccccc32)cc1 | MCF-10A | MTT | 48 h | > 50 µM
CC(C)[C@@H]1NC(=O)/C(=C/c2cnc[nH]2)NC1=O | NCI-H446 | SRB |  | > 15 µM
Cc1ccc(S(=O)(=O)n2cc(/C=N/NC(=O)c3ccc([N+](=O)[O-])cc3)c3ccccc32)cc1 | MCF-10A | MTT | 48 h | > 50 µM
COc1ccc2c(c1)C(=O)C(=O)N2CCn1cnc2c(N)ncnc21 | BALB/3T3 clone A31 | SRB | 72 h | 55.3 µg/mL
Cc1ccc(S(=O)(=O)n2cc(/C=N/NC(=O)c3cccnc3)c3ccccc32)cc1 | MCF-10A | MTT | 48 h | > 50 µM
C/C(=C\C(=O)N[C@H](C(=O)N1CCC[C@H]1C(=O)N(c1ccccc1)c1ccc(I)cc1)C(C)(C)C)c1ccc(OP(=O)(O)O)cc1 | JHH7 | CCK-8 |  | 7.19 µM
Nc1ccn([C@@H]2O[C@H](CO)[C@@H](O)C2(F)F)c(=O)n1 | 4T1 | MTT | 48 h | 3.37 µg/mL
CCCCC(=O)Nc1ccc(-c2ccc3ncn(CCC)c(=O)c3c2)cn1 | human PBMC | CCK-8 | 72 h | > 10 µM
N#Cc1ccc(-c2cc(COc3cc(C(F)(F)F)nc4ccccc34)on2)cc1 | K562 | MTS | 72 h | 83.2 µM
COc1ccc(NS(=O)(=O)c2ccc3cc(C(C)=O)ccc3c2)cc1 | MDCK | neutral red | 48 h | 18.2 µM
